Compound activity (PubChem BioAssay)
Shown are actives, neighbours in structure and some others; about 3.1% of the full set was active somewhere.
KCNQ1 act: potentiators or activators of human KCNQ1 potassium channel; CHO-K1 KCNQ1, thallium flux FluxOR fluorescence; stronger effect = higher value; 310,000 compounds, 0.35% hits; B-score at 10 µM; P51787;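 active means fluorescence ratio B-score, a plate-corrected score, at least three library SD, with initial intensity B-score within 5 SD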
Target sequence (P51787 whole entry, looked up): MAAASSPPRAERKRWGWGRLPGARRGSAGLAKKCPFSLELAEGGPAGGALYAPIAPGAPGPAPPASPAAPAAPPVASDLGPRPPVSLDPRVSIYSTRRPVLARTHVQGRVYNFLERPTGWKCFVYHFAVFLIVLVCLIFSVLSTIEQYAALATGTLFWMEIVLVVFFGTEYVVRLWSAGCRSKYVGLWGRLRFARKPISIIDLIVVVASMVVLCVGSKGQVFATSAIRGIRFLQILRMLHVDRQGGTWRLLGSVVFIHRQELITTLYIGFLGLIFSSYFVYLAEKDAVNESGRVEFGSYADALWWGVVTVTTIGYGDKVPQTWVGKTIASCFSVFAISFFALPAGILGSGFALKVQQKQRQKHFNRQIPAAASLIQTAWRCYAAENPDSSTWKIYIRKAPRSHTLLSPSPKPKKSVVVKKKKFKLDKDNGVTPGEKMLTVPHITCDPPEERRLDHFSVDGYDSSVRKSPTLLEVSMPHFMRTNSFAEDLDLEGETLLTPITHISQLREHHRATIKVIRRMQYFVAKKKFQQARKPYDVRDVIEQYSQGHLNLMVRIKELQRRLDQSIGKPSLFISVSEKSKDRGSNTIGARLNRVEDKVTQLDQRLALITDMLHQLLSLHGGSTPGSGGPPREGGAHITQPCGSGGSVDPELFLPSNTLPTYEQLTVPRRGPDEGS
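Doses: Single concentration per compound, DMSO matched to controls | Test system: KCNQ1-transfected CHO-K1 cells | Timing: 90 min dye loading and 20 min compound exposure, both at room temperature | Measured by: Kinetic FluxOR thallium fluorescence, 10-s 1-Hz baseline, 110-s post-stimulus read | Medium: Assay buffer with matched DMSO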
hERG rescue: shields human hERG channel from block by proarrhythmic agents; Q12809; CHO-hERG, FluxOR thallium flux, dofetilide IC70 present; activation (rescue from dofetilide block), less the hit threshold, % at 10 µM; 310,000 compounds, 0.51% hits; AID 1511;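 active means activation above the mean of controls blocked by dofetilide plus 5 SD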;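 further: thallium influx through hERG after potassium depolarization seen as dye fluorescence rise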
KCNK9 inh: human KCNK9 channel inhibition; Q9NPC2; HEK293 KCNK9, FluxOR thallium flux fluorescence; stronger effect = lower value; B-score at 10 µM; 310,000 compounds, 1.2% hits; AID 488922;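 active means ratio B-score over 3 SD below the library mean, with starting fluorescence within 5 SD of its mean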;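 further: negative B-score means less thallium flux so channel inhibition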
KCNQ1 inh: blocks the human KCNQ1 potassium channel | B-score at 10 µM | 310,000 compounds, 1.3% hits | AID 2642 | P51787 | CHO-K1 KCNQ1, FluxOR thallium flux fluorescence; stronger effect = higher value;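 active means compounds whose thallium flux B-score, printed positive for inhibition, exceeds three library SD while starting fluorescence stays within three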;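 further: channel opened by potassium depolarization with thallium stimulus after 20 min compound exposure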
KCNK3 inh: human KCNK3 channel inhibition, primary screen | CHO-KCNK3 thallium flux, FluxOR fluorescence; stronger effect = lower value | AID 602410 | B-score at 10 µM | 340,000 compounds, 0.84% hits;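 active means B-score under library mean minus 4 SD, starting fluorescence ratio at most library mean plus 5 SD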;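 further: more negative B-score means stronger inhibition of thallium flux through KCNK3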
KCNK9 block conf: human KCNK9 inhibitor confirmation. inhibition, % at 10 µM. 4,900 compounds, 43% hits. shares compounds with KCNK9 inh. AID 492992. HEK293 KCNK9 cells, FluxOR thallium flux fluorescence;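 active means thallium signal inhibited by more than 5 SD of the compound-free buffer control wells, on both duplicate plates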
Kir21 sel: selectivity of KCNK9 modulators against mouse Kir2.1 | shares compounds with KCNK9 inh | Kir2.1 cells, FluxOR thallium flux fluorescence | inhibition, % at 10 µM | 4,900 compounds, 4% hits;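 active means thallium signal drop more than 5 SD beyond the mean of the no-compound control wells, seen in both duplicate plates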;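 further: signal is fluorescence rise after thallium addition divided by baseline fluorescence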
HEK293 Tl ctr: non-induced cell nonspecific activity of KCNK9 modulators | 4,900 compounds, 40% hits | AID 492997 | inhibition, % at 10 µM | non-induced KCNK9-HEK293, FluxOR thallium flux | shares compounds with KCNK9 inh;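 active means thallium signal drop beyond 5 SD of the untreated control mean, on both duplicate plates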
KCNK3 confirm: confirmation of human KCNK3 two-pore domain potassium channel inhibitors; shares compounds with KCNK3 inh; CHO-KCNK3 thallium flux, FluxOR fluorescence; 0% buffer, 100% carvedilol maximal block; ratio percent of control, % at 10 µM; 2,400 compounds, 99% hits; AID 651638;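 active means ratio percent of control, averaged over triplicates, above buffer control mean plus 5 SD, cut at about 64% in these data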;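 further: ratio is the fluorescence rise from min to max over baseline after thallium stimulus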
KCNK3 uninduced: counter-screen for KCNK3 inhibitors: effect in non-induced cells; AID 651747; 2,400 compounds, 40% hits; shares compounds with KCNK3 inh; thallium flux ratio (lower = more inhibition) at 10 µM; non-induced KCNK3 parental cells, FluxOR thallium flux; stronger effect = lower value;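 active means thallium flux ratio, averaged over three wells, more than 5 SD below the buffer control mean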;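 further: host cells are CHO cells without KCNK3 induction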
Large screens that a line does not name were inactive (follow-up assays come after a bar, where shown).

O=C(Nc1ccccc1N1CCN(C(=O)c2ccccc2)CC1)c1ccc(Cl)cc1	KCNK9 inh -13, KCNK3 inh -15 | KCNK9 block conf 37% | Kir21 sel inactive | HEK293 Tl ctr inactive | KCNK3 confirm 113 | KCNK3 uninduced inactive
CC1(C)CC(=O)CC2(C1)NCC(c1ccccc1)c1c2[nH]c2ccccc12 (stereo not given)	KCNK9 inh -15, KCNK3 inh -9.3 | KCNK9 block conf 64% | Kir21 sel inactive | HEK293 Tl ctr 34% | KCNK3 confirm 99 | KCNK3 uninduced inactive
O/N=C(\c1ccc(Cl)cc1Cl)c1ncc(C(F)(F)F)cc1Cl	KCNK9 inh -13.3, KCNK3 inh -9.8 | KCNK9 block conf 61.5% | Kir21 sel inactive | HEK293 Tl ctr 44.0% | KCNK3 confirm 97.0 | KCNK3 uninduced 0.136
CCOC(=O)Cn1c(C(F)(F)F)nc2nc(Cl)c(Cl)nc21	none (no result: KCNQ1 act, hERG rescue, KCNK9 inh, KCNQ1 inh)
Fc1ccccc1N1CCN(Cc2nc(-c3ccccc3)no2)CC1	none | KCNK9 block conf inactive | Kir21 sel inactive | HEK293 Tl ctr inactive
Cc1onc(-c2ccc(Cl)cc2)c1-c1ccnc(SCC(=O)Nc2ccc(C(C)C)cc2)n1	KCNK9 inh -9.6, KCNK3 inh -11 | KCNK9 block conf 40% | Kir21 sel inactive | HEK293 Tl ctr 29% | KCNK3 confirm 115 | KCNK3 uninduced inactive
COc1ccc(/C=N\NC(=O)c2sccc2C)cc1Cn1nc(C)cc1C	KCNK9 inh -8.25, KCNK3 inh -8.84 | KCNK9 block conf inactive | Kir21 sel inactive | HEK293 Tl ctr inactive | KCNK3 confirm 88.0 | KCNK3 uninduced inactive
COc1ccc(-n2nc(C(=O)NCC(=O)Nc3cc(OC)ccc3OC)c3ccccc3c2=O)cc1	KCNK9 inh -13.6, KCNK3 inh -11.4 | KCNK9 block conf inactive | Kir21 sel inactive | HEK293 Tl ctr inactive | KCNK3 confirm 89.3 | KCNK3 uninduced inactive
Cc1cc(/C=C2/C(=N)N3C(=NC2=O)SN=C3S(C)(=O)=O)c(C)n1-c1ccccc1F	none
COc1ccc(NC(=O)C23CC4CC(C2)CC(c2ccc(C)cc2)(C4)C3)cc1	none | KCNK9 block conf inactive | Kir21 sel inactive | HEK293 Tl ctr inactive
CC1=NN(C(=O)COc2cc(C)ccc2C(C)C)C(O)(c2ccccc2)C1 (stereo not given)	KCNK9 inh -15, KCNK3 inh -9.8 | KCNK9 block conf 58% | Kir21 sel inactive | HEK293 Tl ctr 38% | KCNK3 confirm 120 | KCNK3 uninduced 0.16
COc1ccc([C@H]2CC(=O)C=C(c3ccnc4ccc(Cl)cc34)C2)cc1	none (no result: KCNQ1 act, hERG rescue, KCNK9 inh, KCNQ1 inh)
Cc1cc(C(=O)NC2CCCC(C)C2C)c2ccccc2n1 (stereo not given)	none
COc1ccc(NC(=O)/C(C#N)=C\c2ccc(N3CCOCC3)o2)cc1	KCNK9 inh -8.7, KCNQ1 inh 10, KCNK3 inh -12 | KCNK9 block conf 48% | Kir21 sel 36% | HEK293 Tl ctr 76% | KCNK3 confirm 132 | KCNK3 uninduced 0.091
CCOC(=O)C1CCN(c2c(NCCC(C)C)c(=O)c2=O)CC1	none
COc1ccc(CN(C)C(=O)c2oc3ccccc3c2CSC)cc1F	KCNK9 inh -12.1, KCNK3 inh -11.4 | KCNK9 block conf 67.0% | Kir21 sel inactive | HEK293 Tl ctr 30.0% | KCNK3 confirm 104.0 | KCNK3 uninduced inactive
Cc1onc(-c2ccccc2Cl)c1C(=O)N(Cc1nc(-c2ccccc2)no1)C1CCCCC1	KCNK9 inh -9.7 | KCNK9 block conf 30% | Kir21 sel inactive | HEK293 Tl ctr 32% | KCNK3 confirm 90 | KCNK3 uninduced 0.15
CCOc1ccc(NC(=O)C2=C(C)C(=O)OC23CCC(C)CC3)cc1 (stereo not given)	none
COc1ccccc1/C=C(/CC(=O)NCc1ccc2c(c1)OCO2)c1nc2ccccc2s1	KCNK9 inh -12, KCNK3 inh -9.3 | KCNK9 block conf 56% | Kir21 sel inactive | HEK293 Tl ctr 29% | KCNK3 confirm 125 | KCNK3 uninduced 0.14
CCC(=O)N(CCC(c1ccco1)c1ccccc1OC)Cc1cccs1 (stereo not given)	KCNK9 inh -12, KCNK3 inh -8.9 | KCNK9 block conf 56% | Kir21 sel inactive | HEK293 Tl ctr 34% | KCNK3 confirm 130 | KCNK3 uninduced 0.13
COC(=O)C1=C(C)NC(C)=C(C(=O)OC)C1c1ccc(-c2cc(Cl)ccc2Cl)o1	KCNK9 inh -9.54, KCNK3 inh -9.67 | KCNK9 block conf 38.5% | Kir21 sel inactive | HEK293 Tl ctr 40.5% | KCNK3 confirm 127.0 | KCNK3 uninduced inactive
CC(NC(=O)C(=O)NCCN1CCN(C(=O)c2ccccc2Br)CC1)c1ccccc1 (stereo not given)	none
CC1Cc2ccccc2N1C(=O)C1CCCN(S(=O)(=O)c2cccc3nsnc23)C1 (stereo not given)	none | KCNK9 block conf inactive | Kir21 sel inactive | HEK293 Tl ctr inactive
O=C(c1ccccc1Sc1ccccc1[N+](=O)[O-])N1CCCCC1	none | KCNK9 block conf inactive | Kir21 sel inactive | HEK293 Tl ctr inactive
Cc1ccc(C(=O)Nc2nnc(NC(=S)Nc3ccccc3)s2)cc1	none | KCNK9 block conf inactive | Kir21 sel inactive | HEK293 Tl ctr inactive
COc1ccc(/C=N/NC(=O)c2ccccc2OCc2ccccc2)c(OC)c1	KCNK9 inh -20.7, KCNQ1 inh 11, KCNK3 inh -12.5 | KCNK9 block conf 72.5% | Kir21 sel inactive | HEK293 Tl ctr inactive | KCNK3 confirm 126.0 | KCNK3 uninduced 0.141
O=C(Cc1ccc(F)cc1)Nc1c(C(=O)N2CCN(c3ncccn3)CC2)oc2ccccc12	none
CCn1nc(C(=O)Nc2cccc3ccccc23)c(Cl)c1Cl	KCNK9 inh -10 | KCNK9 block conf 49% | Kir21 sel inactive | HEK293 Tl ctr 36% | KCNK3 confirm 126 | KCNK3 uninduced 0.16
COC(=O)C(C)NC(=O)C12CC3CC(C1)CC(c1ccc(C)cc1)(C3)C2 (stereo not given)	none | KCNK9 block conf inactive | Kir21 sel inactive | HEK293 Tl ctr inactive
Cc1ccc(NC(=O)CN(Cc2ccco2)Cc2ccccc2O)cc1C	KCNK9 inh -15, KCNQ1 inh 6, KCNK3 inh -12 | KCNK9 block conf 72% | Kir21 sel inactive | HEK293 Tl ctr 42% | KCNK3 confirm 134 | KCNK3 uninduced 0.15
O=S(=O)(c1ccc(F)cc1)N1CCN(CCc2ccccc2)CC1	none | KCNK9 block conf inactive | Kir21 sel inactive | HEK293 Tl ctr inactive
COc1ccc(OC)c(S(=O)(=O)NCC(=O)NC2CCCCCC2)c1	none (no result: KCNQ1 act, hERG rescue, KCNK9 inh, KCNQ1 inh)
O=C(NCc1ccc2c(c1)OCO2)c1ccc(-c2ccc(Cl)cc2)o1	KCNK9 inh -8.6, KCNK3 inh -8.9 | KCNK9 block conf 27% | Kir21 sel inactive | HEK293 Tl ctr 26% | KCNK3 confirm 140 | KCNK3 uninduced 0.12
COc1cccc(NC(=O)CN(C)C(=O)c2cc(-c3ccccc3)nc3ccccc23)c1	none
